Assay results from different studies.
Protocols differ between the studies behind these lines.
Target: Calcium/calmodulin-dependent protein kinase type IV (CAMK4, Homo sapiens, UniProt Q16566)
Sequence (Q16566 1-473, as in one of the studies): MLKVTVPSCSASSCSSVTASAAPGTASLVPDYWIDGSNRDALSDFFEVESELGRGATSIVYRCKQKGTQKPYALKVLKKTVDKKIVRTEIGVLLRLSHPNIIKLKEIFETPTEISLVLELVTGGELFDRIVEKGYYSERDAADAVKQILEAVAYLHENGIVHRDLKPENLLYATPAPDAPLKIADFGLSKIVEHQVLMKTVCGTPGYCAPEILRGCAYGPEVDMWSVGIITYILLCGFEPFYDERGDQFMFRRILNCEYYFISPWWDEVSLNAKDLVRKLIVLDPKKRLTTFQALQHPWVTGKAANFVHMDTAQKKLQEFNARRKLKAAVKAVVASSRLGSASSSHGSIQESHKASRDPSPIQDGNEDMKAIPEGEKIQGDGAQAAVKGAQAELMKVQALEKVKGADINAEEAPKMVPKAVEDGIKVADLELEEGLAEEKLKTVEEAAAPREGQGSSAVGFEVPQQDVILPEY

The remaining signal of Nc1ncnc2occ(-c3ccc(NC(=O)Nc4cc(C(F)(F)F)ccc4F)cc3)c12 is reported as 1.5% (cell-free assay, inhibitor; 20 µM).
The activity vs control of CC(C)c1ccc(NC(=O)c2cccs2)c(-c2nc3ccccc3[nH]c2=O)c1 is reported as 116% (enzyme activity, inhibitor; 1 µM).
COc1cc2ncnc(Nc3ccc(Oc4ccccc4)c(C)c3C)c2cc1OC gave an inhibition of -2% (enzyme activity, inhibitor; 1 µM).
CCN(CC)CCNC(=O)c1c(C)[nH]c(/C=C2\C(=O)Nc3ccc(F)cc32)c1C has an inhibition of 87% (enzyme activity, inhibitor; 10 µM).
The remaining signal of Oc1cccc(-c2nc(N3CCOCC3)c3oc4ncccc4c3n2)c1 is reported as 103% (cell-free assay; 0.5 µM).
For O=C(NCc1ncc(C(F)(F)F)cc1Cl)c1ccc2c(c1)C1(CCS(=O)(=O)CC1)[C@H](C1CC1)N2S(=O)(=O)c1ccc(F)cc1, the remaining binding was 86% (cell-free assay, competition with immobilised ligand; 1 µM).
The remaining signal of Cc1ccc(NC(=O)c2ccc(C)c(C(F)(F)F)c2)cc1C#Cc1nn(C2CCC(O)CC2)c2ncnc(N)c12 (centres unmarked) is reported as 93% (cell-free assay; 10 µM).
Cc1c[nH]c2nccc(Oc3c(F)cc(Nc4cc(Cl)nc(N)n4)cc3F)c12 gave a remaining binding of 100% (cell-free assay, competition with immobilised ligand; 0.1 µM).
CNC(=O)c1cc(Oc2ccc(NC(=O)Nc3ccc(Cl)c(C(F)(F)F)c3)cc2)ccn1 has an inhibition of 10% (enzyme activity, inhibitor; 10 µM).
The ΔTm of Cn1c2c(Cl)c(Cl)ccc2c2cn[nH]c(=O)c21 is reported as 0.1 °C (thermal stability, DSF; 10 µM).
The remaining signal of O=C1Nc2ccc(Cl)cc2C1=Cc1cc(Cl)c(O)c(Cl)c1 is reported as 96.8% (cell-free assay; 0.5 µM).
With COc1cccc(CNC(=O)c2nc3scc(COCc4ccc(C(=O)O)cc4)c3c(=O)[nH]2)c1 the remaining binding was 100% (cell-free assay, competition with immobilised ligand; 1 µM).
The ΔTm of CC1(C)NC(=O)c2[nH]c3c(Cl)c(Cl)ccc3c2C1C#N (centres unmarked) is reported as -0.1 °C (thermal stability, DSF; 10 µM).
N#CCCc1ccc2c(c1)-c1[nH]c3ccc([N+](=O)[O-])cc3c1CC(=O)N2 has a remaining signal of 98.4% (cell-free assay; 0.5 µM).
CCC(=O)N[C@@H]1CC[C@H](C(=O)N(C)c2ccc(-c3nc4ccccc4o3)cc2)C1 has a remaining binding of 100% (cell-free assay, competition with immobilised ligand; 1 µM).
Cc1ccc(C(=O)Nc2ccc(CN3CCN(C)CC3)c(C(F)(F)F)c2)cc1C#Cc1cnc2cccnn12 has a remaining activity of 100% (enzyme activity, inhibitor; 23.5 nM).
For COc1ccc2c(c1)O[C@@H](c1ccc(OC)c(OC)c1)C[C@H]2NC(=O)C1(c2ccc3c(c2)OC(F)(F)O3)CC1, the remaining binding was 89% (cell-free assay, competition with immobilised ligand; 1 µM).
Cc1ccc(Nc2nccc(N(C)c3ccc4c(C)n(C)nc4c3)n2)cc1S(N)(=O)=O has a remaining signal of 95.9% (cell-free assay, inhibitor; 0.5 µM).
The inhibition of Cc1ncc([N+](=O)[O-])n1C(=NO)c1ccccc1C(F)(F)F is reported as 27.6% (enzyme activity, inhibitor; 10 µM).
The inhibition of CN(C)C1CCN(CC#Cc2nn(C3CCCC3)c3nc(NCc4ccccc4)ncc23)C1 (centres unmarked) is reported as 7% (enzyme activity, inhibitor, FRET; 1 µM).
Clc1ccc(Nc2nnc(Cc3ccncc3)c3ccccc23)cc1 gave a remaining signal of 93.4% (cell-free assay; 0.5 µM).
The ΔTm of Cn1c2c(c3ccc(Cl)c(Cl)c31)C(C#N)C(C)(C)NC2=O (centres unmarked) is reported as 0.1 °C (thermal stability, DSF; 10 µM).
CC/C(=N\NC(=O)NCc1cccc(O)c1)c1ccc(O)c(C)c1O has an inhibition of 1.3% (enzyme activity, inhibitor; 0.1 µM).
With Cn1c2c(c3ccc(Cl)c(Cl)c31)C(C#N)C1(CCN(C(=O)OC(C)(C)C)CC1)NC2=O (racemic) the ΔTm was -0.3 °C (thermal stability, DSF; 10 µM).
With CC1=C(C#N)C(c2ccc3c(c2)c(NC(=O)c2ccccc2C)nn3C)C(C#N)=C(C)N1 the remaining binding was 70% (cell-free assay, competition with immobilised ligand; 1 µM).
The ΔTm of N#CC1c2c([nH]c3c(Cl)c(Cl)ccc23)C(=O)NC12CCCCC2 (racemic) is reported as 0.6 °C (thermal stability, DSF; 10 µM).
O=C(NS(=O)(=O)c1ccc(NCC2CCOCC2)c([N+](=O)[O-])c1)c1ccc(N2CCN(Cc3ccc(C(F)(F)F)cc3-c3ccc(Cl)cc3)CC2)cc1Oc1cnc2[nH]ccc2c1 has a remaining binding of 100% (cell-free assay, competition with immobilised ligand; 1 µM).
With O=C(Nc1cnn(-c2csc(C(=O)NC3COC3)c2)c1)Nc1ccccc1Cl the remaining activity was 114% (enzyme activity, inhibitor; 5 µM).
Cn1c2c(Cl)c(Cl)ccc2c2cc[nH]c(=O)c21 gave a ΔTm of 0.4 °C (thermal stability, DSF; 10 µM).
For CS(=O)(=O)CCNCc1ccc(-c2ccc3ncnc(Nc4ccc(OCc5cccc(F)c5)c(Cl)c4)c3c2)o1, the remaining signal was 107% (cell-free assay; 0.5 µM).
The ΔTm of Cn1c2c(c3ccc(Cl)c(Cl)c31)C(C#N)C1(CCCCC1)NC2=O (racemic) is reported as 0.7 °C (thermal stability, DSF; 10 µM).
CCc1ccccc1C(=O)Nc1n[nH]c2c(C)c(F)c(C3C(C#N)=C(C)N(C)C(C)=C3C#N)cc12 gave a remaining binding of 56% (cell-free assay, competition with immobilised ligand; 1 µM).
